From ChEMBL document CHEMBL1126038, “3-(2-Carboxyindol-3-yl)propionic acid-based antagonists of the N-methyl-D-aspartic acid receptor associated glycine binding site” (J Med Chem, 1992)

Tests used:
[1] = target: Glutamate NMDA receptor (Rattus norvegicus) (UniProt P35439+Q00959+Q00960+Q00961+Q62645+Q8VHN2+Q9R1M7); assay: Ratio of the inhibitory activity against […] for rat cortical and hippocampal membrane glutamate binding site to [3H]glycine for rat cortical and hippocampal membrane binding site.; format: tissue-based; details: Hippocampus
[2] = Ability to compete with […] for rat cortical and hippocampal membrane glutamate binding site.; format: tissue-based, Hippocampus
How it was run: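 Competition binding against [³H]CPP at the glutamate site, using rat cortical and hippocampal membranes. Values are means of two or more experiments, with standard errors ±10-30% of the mean.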

Glutamate NMDA receptor = assay: Ability to compete with [3H]glycine for strychnine-insensitive binding sites on rat cortical and hippocampal membrane; format: tissue-based, Hippocampus
How it was run: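 Rat cortical plus hippocampal membranes, competing against [³H]glycine at strychnine-insensitive sites. Values are the mean of ≥2 experiments, with SE within 10-30% of the mean.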

[3] = target: Glutamate receptor ionotropic, kainate; assay: The compound was evaluated […] for the competitive binding against [3H]kainate for rat cortical and hippocampal membrane glutamate binding site.
Mus musculus [4] = assay: The compound was evaluated in vivo for the anticonvulsant activity in quinolinic acid seizure model (intracerebroventricular), for 5 min drug pretreatment time; format: functional; details: central
How it was run: (§1)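 Mice got test compound in distilled water with a few drops of Tween (1 mL/kg) at set times before icv quinolinic acid (7.7 μg in 5 μL saline). Clonic-tonic seizures were watched for 15 min, and non-convulsing mice counted as protected.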

[5] = target: Glutamate receptor ionotropic, AMPA (Rattus norvegicus, UniProt P19490+P19491+P19492+P19493); assay: The compound was evaluated […] for the competitive binding against […] for rat cortical and hippocampal membrane glutamate binding site.
Mus musculus [6] = assay: The compound was evaluated in vivo for the anticonvulsant activity in audiogenic seizure model (intraperitoneal), for 2 hr drug pretreatment time; format: functional; details: ip
How it was run: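 Male DBA/2J audiogenic-susceptible mice (groups of 6-8) got test compound in methylcellulose, with saline controls by the same route. A 110 dB (12 KHz) sound was given for 30 s. Absence of tonic hindlimb extension counted as protection. ED50 was reported.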

Mus musculus [7] = assay: The compound was evaluated in vivo for the anticonvulsant activity in quinolinic acid seizure model (intravenous), for 5 min drug pretreatment time; format: functional; how it was run: as §1
Mus musculus [8] = assay: The compound was evaluated in vivo for the anticonvulsant activity in quinolinic acid seizure model (intraperitoneal), for 2 hr drug pretreatment time; format: functional; details: ip; how it was run: as §1
Mus musculus [9] = assay: The compound was evaluated in vivo for the anticonvulsant activity in quinolinic acid + probenecid seizure model (intravenous), for 5 min drug pretreatment time; format: functional
How it was run: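 Quinolinic acid seizure in mice: probenecid 200 mg/kg ip given 30 min before the test compound. Test compound in distilled water with Tween (1 mL/kg), then icv quinolinic acid (7.7 μg in 5 μL saline). Mice were watched 15 min for clonic-tonic seizures.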

[10] = The compound was evaluated for the ability to compete with […] for rat cortical and hippocampal membrane glutamate binding site.; format: tissue-based, Hippocampus
How it was run: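 Competition binding against [³H]CPP at the glutamate site, using rat cortical and hippocampal membranes. […] Values are means of two or more experiments, with standard errors ±10-30% of the mean.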

[11] = target: Glutamate receptor ionotropic, NMDA 1 (Rattus norvegicus, UniProt P35439); assay: The compound was evaluated for the ability to compete with [3H]glycine for strychnine-insensitive binding sites on rat cortical and hippocampal membrane; format: tissue-based, Hippocampus
How it was run: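 Rat cortical plus hippocampal membranes, competing against [³H]glycine at strychnine-insensitive sites. […] Values are the mean of ≥2 experiments, with SE within 10-30% of the mean.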

SMILES	Ratio [1]	IC50 [2] [µM]	IC50 (Glutamate NMDA receptor) [µM]	further results
O=C(O)CCc1c(C(=O)O)[nH]c2cccc(Cl)c12	10	60		
COc1cc(OC)c2c(CCC(=O)O)c(C(=O)O)[nH]c2c1			> 100	
O=C(O)CCc1c(C(=O)O)[nH]c2cc(Oc3ccccc3)ccc12			> 1000	
O=C(O)CCc1c(C(=O)O)[nH]c2cc(Cl)cc(Cl)c12	2100 CPP/GLY	358	0.17	IC50 [3]: 418 µM; ED50 (Mus musculus [4]): 1.5 µg; IC50 [5]: 273 µM; ED50 (Mus musculus [6]): 100 mg/kg; ED50 (Mus musculus [7]): > 50 mg/kg; ED50 (Mus musculus [8]): 256 mg/kg; ED50 (Mus musculus [9]): 50 mg/kg
O=C(O)CSc1c(C(=O)O)[nH]c2cc(Cl)cc(Cl)c12			0.1	IC50 [3]: > 100 µM; IC50 [5]: > 100 µM
O=C(O)CCc1cc(C(=O)O)nc2ccccc12		> 100	> 100	
O=C(O)CCc1c(C(=O)O)[nH]c2cccc([N+](=O)[O-])c12			75	
O=C(O)CCc1c(C(=O)O)[nH]c2cc(F)ccc12			5	
O=C(O)CCc1c(C(=O)O)[nH]c2cc([N+](=O)[O-])ccc12			2.5	
Cn1c(C(=O)O)c(CCC(=O)O)c2c(Cl)cc(Cl)cc21	> 2	> 100	45	
COc1ccc2c(CCC(=O)O)c(C(=O)O)[nH]c2c1	11	141	13	
COc1cc(C(=O)O)nc2ccccc12				IC50 [10]: > 100 µM; IC50 [11]: > 100 µM
O=C(O)c1cc2ccccc2[nH]1 [INDOLE-2-CARBOXYLIC ACID]	40	4200		
O=C(O)c1cc2c(Cl)cc(Cl)cc2[nH]1	> 150	> 1000		
O=C(O)CCc1c(C(=O)O)[nH]c2cccc(F)c12	3	51	17	
O=C(O)CCc1c(C(=O)O)[nH]c2c1ccc1ccccc12			> 100	
O=C(O)c1cc(=O)c2ccccc2[nH]1 [TRANSTORINE]		71		
O=C(O)CCc1c(C(=O)O)[nH]c2ccc3ccccc3c12			> 100	
O=C(O)CCc1c(C(=O)O)[nH]c2cc(C(F)(F)F)ccc12			8	
O=C(O)CCc1c(C(=O)O)[nH]c2c(Cl)cccc12	> 1	> 1000	> 100	
O=C(O)CCc1c(C(=O)O)[nH]c2cc(F)cc(F)c12			4	
O=C(O)COc1cc(C(=O)O)nc2ccccc12	28	710	25	
O=C(O)CCc1c(C(=O)O)[nH]c2cc(Cl)ccc12	140	283	2	
O=C(O)CCc1c(C(=O)O)[nH]c2ccccc12	1	34	27	
O=C(O)CSc1c(C(=O)O)[nH]c2ccccc12	1.6	16	12	
O=C(O)CCc1c(C(=O)O)[nH]c2cccc(C(F)(F)F)c12			13	
CS(=O)(=O)Nc1ccc2c(CCC(=O)O)c(C(=O)O)[nH]c2c1			> 100	
O=C(O)CCc1c(C(=O)O)[nH]c2ccc(Cl)cc12	2	25	23	
O=C(O)c1cc(O)c2c(Cl)cc(Cl)cc2n1	80	12	0.143	
